≈ marks a conversion by molar mass, not a printed value. Structures can show the parent of a compound that is named as a salt.
How the values were obtained:
[1] = system: Mycobacterium tuberculosis; test: Antimicrobial activity against Mycobacterium tuberculosis H37Rv incubated for 24 hrs and measured by MTT assay; format: functional
Method in brief: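 Pellicle-grown Mtb bacilli were vortexed with glass beads, clumps removed by slow spin, and set to A600 0.1 in 7H9/0.2% glycerol. 2 µL compound in DMSO (1 mM, or 2-fold serial dilutions) went into 100 µL broth with 100 µL bacteria. Plates ran 6 d at 37 °C, then MTT (1 mg/mL) for 24 h, SDS solubilisation and A570. MIC was the lowest concentration inhibiting growth versus the untreated control.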

[2] = molecular target: T1, Long-chain-fatty-acid--AMP ligase FadD32 (Mycobacterium tuberculosis (strain ATCC 25618 / H37Rv), UniProt O53580); test: Inhibition of Mycobacterium tuberculosis FAAL32 using AMPC12 as substrate incubated for 50 mins and measured by spectrophotometric assay
T1 sequence (O53580 whole entry): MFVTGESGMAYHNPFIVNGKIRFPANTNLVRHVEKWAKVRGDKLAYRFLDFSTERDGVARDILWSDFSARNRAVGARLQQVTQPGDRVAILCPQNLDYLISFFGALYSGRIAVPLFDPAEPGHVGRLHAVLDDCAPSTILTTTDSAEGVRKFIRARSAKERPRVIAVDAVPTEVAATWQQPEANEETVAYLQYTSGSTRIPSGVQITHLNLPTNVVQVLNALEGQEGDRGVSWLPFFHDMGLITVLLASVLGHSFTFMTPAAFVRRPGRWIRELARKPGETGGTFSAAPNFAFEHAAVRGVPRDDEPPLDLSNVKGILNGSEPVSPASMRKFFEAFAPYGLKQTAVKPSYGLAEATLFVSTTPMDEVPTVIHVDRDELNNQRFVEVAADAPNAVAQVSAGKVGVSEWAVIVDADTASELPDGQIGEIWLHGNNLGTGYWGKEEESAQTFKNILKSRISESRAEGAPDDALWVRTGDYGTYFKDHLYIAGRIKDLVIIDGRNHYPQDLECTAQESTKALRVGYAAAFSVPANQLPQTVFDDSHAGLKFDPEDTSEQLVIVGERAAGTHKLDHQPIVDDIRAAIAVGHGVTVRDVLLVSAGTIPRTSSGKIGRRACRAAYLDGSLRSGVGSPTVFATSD
Method in brief: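 Purified Mtb FAAL32 was run with lauric acid and ATP in HEPES pH 7.5, MgCl2, DTT and detergent. Pyrophosphatase coupling converted released PPi to Pi, read after 50 min as A630 with a phosphate colour reagent against a Pi calibration curve. Compounds (final 0.5–66 µM, DMSO) were added before the enzyme. IC50 came from a sigmoidal fit of percent inhibition.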

[3] = molecular target: T2, Long-chain-fatty-acid--AMP ligase FadD32 (Mycobacterium tuberculosis (strain ATCC 25618 / H37Rv)) (UniProt O53580); test: Binding affinity to Mycobacterium tuberculosis FAAL32 assessed as change in melting temperature at 5 uM by NanoDSF assay
T2 sequence (whole entry): T1 sequence (O53580 whole entry)
Method in brief: (§1)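 nanoDSF used 0.5 µM purified FAAL32 with ligand at 0.5–10 µM in 50 mM HEPES pH 7.5, 500 mM NaCl, 5% DMSO. Samples sat 5 min at RT, then were heated 20–70 °C at 1 °C/min. Tm came from the F350/F330 fluorescence ratio; the DMSO-only protein was the reference.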

[4] = molecular target: T2, Long-chain-fatty-acid--AMP ligase FadD32 (Mycobacterium tuberculosis (strain ATCC 25618 / H37Rv)); test: Binding affinity to Mycobacterium tuberculosis FAAL32 assessed as change in melting temperature at 2.5 uM by NanoDSF assay; method in brief: as §1

CCCCC(CC)CNC(=N)NC(=N)NCCCCCCNC(=N)NC(=N)NCC(CC)CCCC (stereo unspecified) [ALEXIDINE DIHYDROCHLORIDE]
MIC [1]: > 1 µM

O=C(O)c1cn(C2CC2)c2cc(N3CCNCC3)c(F)cc2c1=O [CIPROFLOXACIN]
MIC [1]: 1.25 µM (≈ 0.414 µg/mL)

Cc1cc(C(C#N)c2ccc(Cl)cc2)c(Cl)cc1NC(=O)c1cc(I)cc(I)c1O (stereo unspecified) [CLOSANTEL]
MIC [1]: 0.08 µM (≈ 0.053 µg/mL) | IC50 [2]: 7.7 µM | ΔTm [3]: 2.7 °C

Oc1c(Cl)cc(Cl)c(Cl)c1Cc1c(O)c(Cl)cc(Cl)c1Cl [HEXACHLOROPHENE]
MIC [1]: 0.08 µM (≈ 0.0326 µg/mL)

NNC(=O)c1ccncc1 [ISONIAZID]
MIC [1]: 0.6 µM (≈ 0.0823 µg/mL)

Clc1ccc(COC(Cn2ccnc2)c2ccc(Cl)cc2Cl)c(Cl)c1 (stereo unspecified) [MICONAZOLE]
MIC [1]: > 1 µM

CC(C)(O)c1ccccc1CC[C@@H](SCC1(CC(=O)O)CC1)c1cccc(/C=C/c2ccc3ccc(Cl)cc3n2)c1 [MONTELUKAST]
MIC [1]: > 1 µM

O=C(Nc1ccc([N+](=O)[O-])cc1Cl)c1cc(Cl)ccc1O [NICLOSAMIDE]
MIC [1]: < 0.4 µM

CC(=O)Oc1ccccc1C(=O)Nc1ncc([N+](=O)[O-])s1 [NITAZOXANIDE]
MIC [1]: 10 µM (≈ 3.07 µg/mL)

O=C(Nc1cc(Cl)cc(Cl)c1O)c1c(O)c(Cl)cc(Cl)c1Cl [OXYCLOZANIDE]
MIC [1]: 0.32 µM (≈ 0.128 µg/mL)

O=C(Nc1ccc(Oc2ccc(Cl)cc2)c(Cl)c1)c1cc(I)cc(I)c1O [RAFOXANIDE]
MIC [1]: 0.08 µM (≈ 0.0501 µg/mL) | ΔTm [4]: 2.7 °C

CCCCCCCCCCCCCCCC[N+](C)(C)CCN(Cc1ccc(OC)cc1)c1ncccn1 [THONZONIUM BROMIDE]
MIC [1]: > 1 µM

VERTEPORFIN
MIC [1]: > 1 µM

From ChEMBL document CHEMBL5108008, “Drug screening approach against mycobacterial fatty acyl-AMP ligase FAAL32 renews the interest of the salicylanilide pharmacophore in the fight against tuberculosis” (Bioorg Med Chem, 2022)
